Assay [1] is filed under the species Rattus norvegicus. Put plainly: (§1) Reduction rate of LDH release from neuronal cells injured by iron […]. In kind it is functional. The method in brief:
(§2)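 Cortical neurons from E17-18 rat embryos, cultured 7-9 days at 37 °C, 5% CO2. Serum lowered to 0.2% in MEM. Pretreated 30 min with compound in DMSO (final ≤0.2%), then FeSO4 at 50 µM final for 24 h. LDH released into medium measured; reduction of LDH release taken relative to control. Four determinations averaged.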

The species named for assay [2] is Rattus norvegicus. Described as §1. In kind it is functional, cell-based.
Assay [3] concerns Rattus norvegicus. Put plainly: Ratio of myocardial infarct zone to area at risk (IZ/AAR) in ischemic myocardium damage rat model (Cardioprotective effect) at 0.3 mg/Kg. Type of assay: functional. Summed up:
(§3)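 Male Sprague-Dawley rats (350-450 g), pentobarbital 75 mg/kg i.p., ventilated 60/min at 10 mL/kg, 37 °C. Vehicle or compound given via femoral vein over 30 min, with or without glibenclamide or 5-HD. Left coronary occlusion 45 min, reperfusion 90 min. Risk zone marked by Evans blue after reocclusion. LV slices stained with TTC at 37 °C, pH 7.4, 15 min. Infarct area summed, divided by AAR weight; n = 3 or more.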

The subject of assay [4] is Rattus norvegicus. Description: Ratio of myocardial infarct zone to area at risk […] in ischemic myocardium damage rat model (Cardioprotective effect) at 0.3 mg/Kg. Type of assay: functional. The method in brief: as §3
The species named for assay [5] is Rattus norvegicus. Put plainly: Inhibition of methoxamine-contracted rat aorta (Vasorelaxant potency). In kind it is functional. The method in brief: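 Rat aortic rings (Sprague-Dawley, 350-450 g; 3 mm rings, adipose removed) held in oxygenated modified Krebs-Henseleit PSS at 37 °C under 2 g resting tension, stabilised 1 h. Once methoxamine contraction reached a maintained maximum, compound added cumulatively at 1, 3, 10, 30 µM. Relaxation taken as change in maximal methoxamine constriction and plotted as concentration-relaxation curve.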

For assay [6], the species on record is Rattus norvegicus. Put plainly: Reduction rate of LDH release from rat neuronal cells injured by iron […]. Type of assay: functional. Summed up: as §2
Assay [7] concerns Rattus norvegicus. Description: Ratio of myocardial infarct zone to area at risk (IZ/AAR) in ischemic myocardium damage rat model (Cardioprotective effect) in the presence of 5-HD (10 mg/kg). Type of assay: functional. The method in brief:
as §3

Assay [8] concerns Rattus norvegicus. Put plainly: Ratio of myocardial infarct zone to area at risk […] in ischemic myocardium damage rat model (Cardioprotective effect) in the presence of Gliben 1 mg/kg. Type of assay: functional. Summed up:
as §3

The subject of assay [9] is Rattus norvegicus. Put plainly: Ratio of myocardial infarct zone to area at risk […] in ischemic myocardium damage rat model (Cardioprotective effect) at 0.1 mg/Kg. In kind it is functional. Summed up:
as §3

Assay [10] deals with Rattus norvegicus. Put plainly: Ratio of myocardial infarct zone to area at risk(IZ/AAR)in ischemic myocardium damage rat model (Cardioprotective effect) at 0.3 mg/kg; Not determined. In kind it is functional. The method in brief:
as §3

Assay [11] concerns Rattus norvegicus. Description: Ratio of myocardial infarct zone to area at risk(IZ/AAR)in ischemic myocardium damage rat model (Cardioprotective effect) at 1 mg/kg; Not determined. Type of assay: functional. Summed up: as §3
Assay [12] has as its system Rattus norvegicus. Description: Ratio of myocardial infarct zone to area at risk(IZ/AAR)in ischemic myocardium damage rat model (Cardioprotective effect) at 0.1 mg/kg. Type of assay: functional. The method in brief:
as §3

The subject of assay [13] is Rattus norvegicus. Put plainly: Ratio of myocardial infarct zone to area at risk (IZ/AAR) in ischemic myocardium damage rat model (Cardioprotective effect) in the presence of Gliben 1 mg/kg. In kind it is functional. Summed up: as §3
In assay [14] the test system is Rattus norvegicus. Put plainly: Ratio of myocardial infarct zone to area at risk […] in ischemic myocardium damage rat model (Cardioprotective effect) in the presence of 5-HD (10 mg/kg). Type of assay: functional. The method in brief:
as §3

Assay [15] relates to Rattus norvegicus. Description: Ratio of myocardial infarct zone to area at risk […] in ischemic myocardium damage rat model (Cardioprotective effect) at 1 mg/Kg. In kind it is functional. The method in brief: as §3

Each structure is given as a SMILES string.

Usually inhibition stands for the drop in the measured response relative to a control, in per cent. Lower therefore signals a weak effect. Regarding `COC(OC)[C@]1(C)Oc2ccc([N+](=O)[O-])cc2[C@@H](N/C(=N/C#N)NCc2ccccc2)[C@@H]1O`, in the assay filed under Rattus norvegicus [1], the inhibition at 30 µM was 37%.
The IC50 is the midpoint of a concentration-inhibition curve. The low end stands for higher potency, the high end for lower potency. As for `COC(OC)[C@@]1(C)Oc2ccc(N)cc2[C@H](/N=C(\NC#N)NCc2ccccc2)[C@H]1O`, in the assay filed under Rattus norvegicus [2], inhibition was half-maximal at 9.2 µM (IC50). Besides, the Effect in the assay with Rattus norvegicus [3] was found to be 51%; in the assay with Rattus norvegicus [4] it was 33%.
In the assay listed under Rattus norvegicus [1], `COC(OC)[C@]1(C)Oc2ccc(NC(C)=O)cc2[C@H](/N=C(\NC#N)NCc2ccccc2)[C@@H]1O` gave an inhibition at 30 µM of 25%. Further, the results for the Effect in the assay with Rattus norvegicus [3] and with Rattus norvegicus [4] were 45% and 41%, respectively.
Regarding `COC(OC)[C@]1(C)Oc2ccc([N+](=O)[O-])cc2[C@@H](/N=C(\NC#N)Nc2ccc(Cl)cc2)[C@@H]1O`, the inhibition at 30 µM in the assay filed under Rattus norvegicus [1] was 61%. Further, the Effect in the assay with Rattus norvegicus [3] came out at 52%; in the assay on Rattus norvegicus [4], 37%. In the assay listed under Rattus norvegicus [5] (Rattus norvegicus, Aorta), this molecule returned an IC50 of 17.5 µM.
Consider `CC1(C)COC([C@]2(C)Oc3ccc(N)cc3[C@H](/N=C(\NC#N)NCc3ccccc3)[C@@H]2O)OC1`, for which, in the assay listed under Rattus norvegicus [1], testing at 30 µM gave an inhibition of 60%. The Effect turned out to be 56% in the assay with Rattus norvegicus [3] and 42% with Rattus norvegicus [4].
Take `COC(OC)[C@]1(C)Oc2ccc([N+](=O)[O-])cc2[C@@H](/N=C(\NC#N)Nc2cccc(Cl)c2)[C@@H]1O`: in the assay filed under Rattus norvegicus [1], at 30 µM the inhibition was 70%. Besides, the Effect in the assay with Rattus norvegicus [3] was 40%; in the assay with Rattus norvegicus [4], 47%. The IC50 in the assay filed under Rattus norvegicus [5] (Rattus norvegicus, Aorta) was determined as 30.5 µM.
In the case of `COc1ccc(N/C(=N/[C@H]2c3cc([N+](=O)[O-])ccc3O[C@@](C)(C(OC)OC)[C@H]2O)NC#N)cc1`, at 30 µM the inhibition in the assay filed under Rattus norvegicus [1] was 45%. Further, the Effect in the assay on Rattus norvegicus [3] came to 43%; with Rattus norvegicus [4], 38%.
In the case of `COC(OC)[C@]1(C)Oc2ccc(N)cc2[C@@H](/N=C(\NC#N)NCc2ccccc2)[C@@H]1O`, the IC50 in the assay filed under Rattus norvegicus [2] was found to be 8 µM. For the same molecule, the Effect is reported as 46% with Rattus norvegicus [3] and 39% with Rattus norvegicus [4].
On to `COC(OC)[C@]1(C)Oc2ccc(N)cc2[C@H](/N=C(\NC#N)NCc2ccccc2)[C@H]1O`, for which it took 4.1 µM to reach half-maximal inhibition in the assay filed under Rattus norvegicus [2] (IC50). For the same molecule, the Effect in the assay on Rattus norvegicus [3] was found to be 51%; with Rattus norvegicus [4] it was 38%.
With `CC1(C)Oc2ccc(C#N)cc2[C@@H](/N=C(\NC#N)Nc2ccc(Cl)cc2)[C@@H]1O`, the inhibition at 30 µM in the assay listed under Rattus norvegicus [6] is 20%. For the same molecule, the Effect in the assay with Rattus norvegicus [3] and with Rattus norvegicus [4] was 39% throughout. In the assay filed under Rattus norvegicus [5] (Rattus norvegicus, Aorta), the IC50 was 3.2 µM.
Molecule `COC(OC)C1(C)Oc2ccc([N+](=O)[O-])cc2C(/N=C(\NC#N)Nc2ccc(Cl)cc2)[C@@H]1O` (single isomer, unassigned) gave an inhibition at 30 µM in the assay listed under Rattus norvegicus [1] of 58%. The Effect in the assay on Rattus norvegicus [3] and with Rattus norvegicus [4] was 46% throughout.
The molecule `COC(OC)C1(C)Oc2ccc([N+](=O)[O-])cc2C(/N=C(\NC#N)NCc2ccccc2)[C@@H]1O` (single isomer, unassigned) gave an inhibition at 30 µM in the assay filed under Rattus norvegicus [1] of 7%. The Effect is listed as 49% in the assay with Rattus norvegicus [3] and 37% in the assay on Rattus norvegicus [4].
Molecule `CC1(C2OCCO2)Oc2ccc(N)cc2C(/N=C(\NC#N)NCc2ccccc2)[C@@H]1O` (single isomer, unassigned) gave an inhibition at 30 µM in the assay listed under Rattus norvegicus [1] of 3.6%. Also, the Effect was 52% in the assay with Rattus norvegicus [3] and 32% with Rattus norvegicus [4].
Regarding `COC(OC)C1(C)Oc2ccc(NS(C)(=O)=O)cc2C(/N=C(\NC#N)NCc2ccccc2)[C@@H]1O` (single isomer, unassigned), at 30 µM the inhibition in the assay listed under Rattus norvegicus [1] was 10%. In addition, the Effect in the assay on Rattus norvegicus [3] was found to be 43%; in the assay with Rattus norvegicus [4] it was 35%.
Molecule `COc1ccc(CN/C(=N/C2c3cc(N)ccc3OC(C)(C(OC)OC)[C@H]2O)NC#N)cc1` (single isomer, unassigned) yielded an IC50 in the assay listed under Rattus norvegicus [2] of 4.1 µM. Further, the Effect worked out at 42% in the assay on Rattus norvegicus [3] and 37% with Rattus norvegicus [4].
Turning to `COC(OC)C1(C)Oc2ccc(N)cc2C(/N=C(\NC#N)NCc2ccccc2)[C@@H]1O` (single isomer, unassigned), the Effect in the assay with Rattus norvegicus [7] was 46%; with Rattus norvegicus [8], 33%; in the assay on Rattus norvegicus [9], 34%; in the assay on Rattus norvegicus [10], 37%; in the assay with Rattus norvegicus [11], 34%; with Rattus norvegicus [3], 37%. The Effect worked out at 42% in the assay with Rattus norvegicus [12]; 35% in the assay on Rattus norvegicus [4]; 51% in the assay with Rattus norvegicus [13]; 35% in the assay with Rattus norvegicus [14]; 35% with Rattus norvegicus [15]. In the assay filed under Rattus norvegicus [2], the half-inhibitory concentration (IC50) is 2.2 µM.
As to `COC(OC)C1(C)Oc2ccc([N+](=O)[O-])cc2C(N/C(=N/C#N)NCc2ccccc2)[C@H]1O` (single isomer, unassigned), the half-maximal inhibitory concentration (IC50) in the assay listed under Rattus norvegicus [5] (Rattus norvegicus, Aorta) worked out at 7.3 µM.
Take `COC(OC)[C@@]1(C)Oc2ccc([N+](=O)[O-])cc2C(N/C(=N/C#N)NCc2ccccc2)[C@H]1O` (single isomer, unassigned): the figures for the Effect in the assay with Rattus norvegicus [3] and in the assay on Rattus norvegicus [4] were 49% and 38%, respectively. Half-maximal inhibition in the assay listed under Rattus norvegicus [5] (IC50) required 9.8 µM.

The record behind these values is ChEMBL document CHEMBL1134290, “A novel anti-ischemic ATP-sensitive potassium channel (K(ATP)) opener without vasorelaxation: N-(6-aminobenzopyranyl)-N'-benzyl-N' '-cyanoguanidine analogue” (J Med Chem, 2001).
